This is one part of a sample in which hits are shown more often than they occur.
INS promoter act – TRM-6 insulin promoter activation; activation, % at 2 µM; actives 0.81% (n = 130,000); TRM-6 cells (human fetal islet line), insulin promoter eGFP reporter, imaging; plate-scaled: unstimulated 0, stimulated control 100;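 active means activation at 2 µM above a set limit, confirmed on inspection of the cell images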;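 further: share of cells whose green reporter signal exceeds an intensity cutoff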
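Material: TRM-6 insulin promoter–eGFP reporter cells. Buffer or medium: Low-glucose (5.5 mM) medium with tamoxifen. Probe or stimulus: tamoxifen at 0.75 µM added at seeding for reporter induction. Times: tamoxifen pre-incubation 15 h overnight, then compound exposure 48 h at 37 °C. Detection: high-content imaging of fixed cells with Hoechst nuclear stain.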
* hit, by the source's call; [ ] = dose if it differs, or a comment.

SMILES | INS promoter act
C(#Cc1ccccc1)C[N+]1(CC#Cc2ccccc2)CCCC1 | -5.3
CN(C)S(=O)(=O)c1ccc(Cl)c(NC(=O)c2ccncc2)c1 | 0.0
Cc1csc(NC(=O)C(NS(=O)(=O)c2ccc(Br)s2)c2ccccc2)n1 (configuration not stated) | 0.0
O=C(Cc1ccc(F)cc1)NCC1CCCO1 (configuration not stated) | 6.7
Cc1cc2c(OCC(O)CN3CCCC3)cccc2[nH]1 (configuration not stated) | 109.1
CC1(C)Cn2c(nnc2-c2cccc(O)c2)S1 | -90.9
COc1ccc([N+](=O)[O-])cc1NC(=O)CCN1CCN(CCO)CC1 | -6.7
COc1cccc(NC(=O)CN2C(=O)NC(C)(CC(C)C)C2=O)c1 (configuration not stated) | 2.4
COc1ccc(-c2nsc(SCC(=O)Nc3cc(C)on3)n2)cc1 | 2.5
Cc1ccc(N2C(=O)/C(=C\c3ccco3)SC2=S)cc1 | -2.9
CCOc1nc(NC2CCCCC2)nc(NC(C)(C)C)n1 | -76.7
O=C(NC(c1ccccc1)c1ccccc1)C1CCCO1 (configuration not stated) | 0.0
CN(C)c1ccc(C(=S)N2CCOCC2)cc1 | 150.0*
CC(=O)NC(CCS(C)(=O)=O)C(=O)Nc1nc(C)cs1 (configuration not stated) | 750.0*
COc1cc(NC(=O)CSCC(=O)Nc2cccc(C(F)(F)F)c2)c(Cl)cc1Cl | -8.8
COc1ccc(C(C)NC(=O)Cc2ccc(Br)cc2)cc1 (configuration not stated) | 3.6
O=C(NC1CCCC1)C(c1ccccc1)N(Cc1ccc2c(c1)OCO2)C(=O)Cc1cccs1 (configuration not stated) | 246.2
O=C(CSc1nnc(-c2ccco2)n1CC1CCCO1)NC1CCCC1 (configuration not stated) | -6.9
COCC(=O)N(c1ccc(C(C)C)cc1)C1C=CS(=O)(=O)C1 (configuration not stated) | 422.2*
C=CCc1c(C)nc(SC(C)C)[nH]c1=O | -86.4
Nc1c(C(=O)Nc2ccc(F)cc2)nnn1-c1cccc(C(F)(F)F)c1 | 7.1
C=CCNC(=S)N1CCC(C(=O)c2ccc(OC)cc2)CC1 | 3.2
CC(=O)Nc1ccc(-n2cnnn2)cc1 | 512.5*
Cc1cccnc1NC(=O)c1cc2ccccc2oc1=O | 0.0
CCOC(=O)c1c(CN2CCN(C)CC2)oc2ccc(OC)cc12 | 138.5*
SMILES | INS promoter act
CC12CCC(C(=O)N3CCc4ccccc43)(CC1=O)C2(C)C (configuration not stated) | 513.8*
Cc1nnc(SCCN2CCOCC2)c2nn(-c3ccccc3F)c(C)c12 | 7.7
O=C(CC1NCCc2ccccc21)Nc1ccccc1 (configuration not stated) | 7.3
Fc1ccc(-c2cc(C(F)(F)F)n3ncnc3n2)cc1 | 235.3*
COc1cc2c(cc1NC(=O)CSc1cccc[n+]1[O-])oc1ccccc12 | 0.0
COc1cc(CCC(=O)Nc2ccc(Cl)c(C(F)(F)F)c2)cc(OC)c1OC | 276.9*
Cc1ccc(C(=O)O)cc1NC(=O)CN1C(=O)C2C3c4ccccc4C(Br)(c4ccccc43)C2C1=O (configuration not stated) | 6.7
CC(C)(C)c1[nH]nc2c1C(Cc1ccccc1)C(C#N)=C(N)O2 (configuration not stated) | 0.0
Cc1cccc(NC(=O)Cc2cccs2)n1 | -5.7
COc1cccc(C2C3CN(C)CC=C3C(C#N)=C(N)C2(C#N)C#N)c1OC (configuration not stated) | 147.2*
Clc1ccc(-c2cc(COc3ccc4ccccc4c3)no2)cc1 | 0.0
NS(=O)(=O)c1cccc(NC(=O)CNC(=O)CC23CC4CC(CC(C4)C2)C3)c1 | -6.7
CCOC(=O)CCN(Cc1sccc1C)S(=O)(=O)c1ccc(F)cc1 | 77.4*
CCN(CC)c1ccc2cc(-c3nc(-c4ccc(OC)cc4)cs3)c(=O)oc2c1 | 222.6*[fluoresces]
Cc1noc(C)c1S(=O)(=O)N1CCCC(C(=O)NC2CCCCC2)C1 (configuration not stated) | -7.7
Cc1csc(NC(=O)c2ccccc2C(=O)O)n1 | 6.9
COC(=O)COn1c(SC(C)C)nc2ccccc2c1=O | 6.9
CC(C(=O)O)N(C(=O)c1ccccc1)c1ccc(F)cc1 (configuration not stated) | -4.8
CC1c2c([nH]c3ccccc23)CCC1C(=O)O (configuration not stated) | -5.1
CC1=NN(C(=O)c2ccc(C)o2)C(O)(c2ccccc2)C1 (configuration not stated) | -3.3
CCOC(=O)Cn1c(=O)sc2ccccc21 | 0.0
Cc1nn(-c2cc(N3CCOCC3)ccc2N)c(=O)c2ccccc12 | 5.6
CC(C)CNC(=O)c1ccc(COc2ccc(Cl)cc2Cl)o1 | -7.7
COCCCNC(=O)Cn1nnc(-c2ccc(NC(=O)c3ccccc3F)cc2)n1 | 5.6
O=C1Nc2ccccc2N(O)N1c1cc(-c2ccccc2)[nH]n1 | -85.0
SMILES | INS promoter act
Cc1ccc(/C(O)=C2/C(=O)C(=O)N(CCN3CCOCC3)C2c2cccs2)cc1 (configuration not stated) | 8.3
Cc1ccc(S(=O)(=O)NCC2NCCc3ccccc32)cc1 (configuration not stated) | 0.0
O=C(/C=C/c1ccccc1Cl)NCCc1ccc(F)cc1 | 2.6
CCCCOc1ccc2c(C)cc(=O)oc2c1OCCCC | -6.7
Cn1c(=S)n(/N=C/c2ccc3c(c2)OCO3)c2ccccc21 | -8.3
COc1cc(C(=O)Nc2ccccn2)cc(OC)c1OC | 9.5
COc1ccccc1N1CCN(C(=O)C2CCN(S(=O)(=O)c3ccc(C)cc3)CC2)CC1 | -5.9
CCn1c(=O)cc(OCC(=O)NCc2ccc(C)o2)c2ccccc21 | 100.0*
COc1ccc(/C=C/C2=NN(Cc3ccccc3)C(=O)CC2)cc1 | 387.8*
O=C(Nc1ccccc1)Nc1cccc(Cl)c1Cl | -7.7
Cc1cc(C)c(NC(=O)Cc2ccc(-n3cccc3)cc2)c(C)c1 | 3.3
CC(C)(C)c1ccc(C(=O)NCC(=O)OCC(=O)Nc2ccc3c(c2)OCCO3)cc1 | 0.0
Cc1cccc(NC(=O)c2ccc(C(=O)c3ccccc3)o2)c1 | 0.0
O=C(O)Cn1nc(C(F)(F)F)c2c1CCCC2 | -6.7
Cc1cccc(-n2cnc(C(=O)N/N=C\c3ccc(Br)cc3)c2)n1 | 0.0
N#Cc1c(NCCCO)nc(-c2ccccc2)c2c1CCCC2 | 0.0
CN1C(=O)CC(C(=O)O)SC1=Nc1cccc(C(F)(F)F)c1 (configuration not stated) | 30.0
CN(C)c1nc(NC(C)(C)C)nc(SCC(=O)Nc2ccccc2)n1 | -80.5
Cc1noc(NS(=O)(=O)c2ccc(NC(=O)CCN3C(=O)c4ccccc4C3=O)cc2)c1C | 5.6
c1cc2c(cc1CN1CCOCC1)OCO2 | 3.3
O=C(CCCC(=O)NCC1CCCO1)NCC1CCCO1 (configuration not stated) | 256.5*
O=C(O)c1ccccc1C(=O)N1CCN(C(=O)c2ccccc2Cl)CC1 | 6.7
CS(=O)(=O)N1CCC(C(=O)N2CCN(Cc3ccccc3)CC2)CC1 | 437.5*
CCN(CC)c1nc(C)nc2c1cnn2CCc1ccccc1 | -8.6
COc1cc2oc3ccccc3c2cc1N(CC(=O)N1CCCCC1)S(=O)(=O)c1ccc(C)cc1 | 3.3
CCCn1c2c(c(O)c(C(=O)Nc3nc4ccccc4s3)c1=O)CCCC2 | 4.8
